Hits are enriched below; roughly 3.4% of the tested compounds scored in any of these assays.
MC4R antag cAMP = MC4R antagonists of cAMP signaling, primary screen, cell-based, TR-FRET, antagonist arm of biased-ligand search; Melanocortin receptor 4 (Homo sapiens), P32245; actives 0.48% (n = 360,000); inhibition, % at 6.5 µM; MC4R-expressing cells, MTII-stimulated cAMP, LANCE TR-FRET; AID 540295, 2011;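 active = inhibition above its plate's cutoff, the mean of tested wells on that plate plus 3 SD, cut at about 29% in these data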;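 note: 0% = Melanotan II alone and 100% = Melanotan II plus saturating MCL0020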
Target sequence (P32245 whole entry, looked up): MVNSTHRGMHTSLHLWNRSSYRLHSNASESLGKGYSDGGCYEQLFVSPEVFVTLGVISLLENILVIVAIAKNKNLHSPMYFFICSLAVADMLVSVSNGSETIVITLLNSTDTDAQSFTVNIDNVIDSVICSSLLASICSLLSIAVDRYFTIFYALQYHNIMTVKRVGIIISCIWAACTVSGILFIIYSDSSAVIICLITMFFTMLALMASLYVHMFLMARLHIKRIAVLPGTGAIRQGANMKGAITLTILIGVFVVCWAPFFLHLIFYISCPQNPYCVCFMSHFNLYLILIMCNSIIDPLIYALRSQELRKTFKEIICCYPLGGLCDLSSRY
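Assay system: human MC4R-expressing U2OS cells; reagent: Melanotan II stimulation of cells; dosing: 6.5 µM single dose; timing: compound 30 min, challenge 1 h, detection 1 h; signal: TR-FRET cAMP assay; replicates: one well per compound, no replicates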
TMEM16A act = TMEM16A chloride channel activators or potentiators, primary screen, cell-based, HTS; HEK293 TMEM16A/YFP-H148Q/I152L, iodide quench fluorescence; hits give low values; B-score at 10 µM; actives 0.3% (n = 340,000);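 active = fluorescence-ratio B-score plate-corrected deviation score at least 3 library SD below zero, with starting fluorescence score within 5 deviations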;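 note: channel opened by trigger with iodide after compound preincubation; score built on the fluorescence ratio of max minus min over baseline; more negative score means more quench and so TMEM16A activation or potentiation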
ANO1 block = TMEM16A chloride channel inhibitors, primary screen, cell-based, HTS; Anoctamin-1 (Mus musculus), Q8BHY3; AID 588511, 2011; normalized B-score (activity score, 25-100; higher = stronger inhibition) at 10 µM; actives 1.2% (n = 310,000); HEK293 TMEM16A/YFP iodide influx fluorescence, ionomycin;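 active = ratio plate-corrected score three or more library SD toward inhibition, starting fluorescence score within five deviations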;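 note: score derived from kinetic fluorescence span divided by baseline fluorescence per well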
MC4R barr agon = MC4R agonists recruiting beta-arrestin, primary screen, cell-based, luminescence, agonist arm of biased-ligand search; activation, % at 8.9 µM; U2OS MC4R beta-arrestin complementation; percent of melanotan II response, DMSO zero; actives 0.98% (n = 360,000); Melanocortin receptor 4 (Homo sapiens), P32245; AID 540308, 2011;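 active = activation above a per-plate cutoff, the mean activation of sample wells on that plate plus 3 SD, cut at about 8% in these data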
beta cell repl = inducers of MIN6 beta-cell proliferation, primary screen, ATP luminescence, uHTS; MIN6 cells proliferation, ATPlite luminescence, 48 h; cells starved in 0.2% serum; 100% = growth in 10% serum; proliferation, % at 10 µM; actives 0.29% (n = 330,000); AID 2380, 2010;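 active = compounds whose signal lies at least 3.5 SD above the mean of all wells on their plate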;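 note: 0% = DMSO-treated cells in low-serum medium and 100% = 10% serum control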
HTR2A ag = mouse Htr2a agonists via beta-arrestin recruitment, primary screen, cell-based, luminescence; activation, % at 7.6 µM; actives 0.66% (n = 360,000); 5-hydroxytryptamine receptor 2A (Mus musculus), P35363; AID 624169, 2012; CHO-K1 mHTR2A beta-arrestin complementation; percent of 30 µM serotonin response;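 active = activation above a run cutoff, the mean activation of all tested compounds plus 3 SD, cut at about 14% in these data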;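 note: 0% = plate median of compound wells and 100% = 30 µM serotonin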
* = called active by the depositor; i = inactive; / = no result shown.

SMILES	MC4R antag cAMP	TMEM16A act	ANO1 block	MC4R barr agon	beta cell repl	HTR2A ag
Cc1ccc(NS(=O)(=O)c2ccc(NC(=O)N3CCCCC3)cc2)cc1	11.8	i	i	-2.1	-1.7	2.8
O=C(Nc1ccc(OCC(F)(F)C(F)F)c(C(F)(F)F)c1)c1ccc(Cl)cc1	10.2	i	100*	5.0	-3.3	-2.8
CCn1c(CNC(=O)Cc2ccc(OC)cc2)nnc1SCC(=O)c1ccccc1	7.9	-34.7*	/	0.5	/	-0.9
COc1cccc(NC(=O)COC(=O)c2ccccc2SCC(=O)N2CCCC2)c1	-2.1	i	i	-2.0	-2.4	3.4
COc1ccc(C2/C(=C(/O)c3ccc(C)cc3)C(=O)C(=O)N2c2ccccn2)cc1OC (stereo unspecified)	17.1	i	i	0.2	-3.8	3.6
O=C(c1ccccc1)N1N=C(C(F)(F)F)CC1(O)c1ccc(F)cc1 (stereo unspecified)	5.5	i	100*	1.1	0.6	3.8
CCCNC(=O)CS(=O)(=O)Cc1nc(-c2cccc(OC)c2)oc1C	-2.9	i	i	0.8	1.4	-1.9
O=C(COCc1cc(-c2ccc3c(c2)OCO3)on1)N1CCN(c2cccc(C(F)(F)F)c2)CC1	-0.5	i	25*	-1.5	-7.9	0.9
O=C(CC[C@H]1O[C@@H](n2ccc(=O)[nH]c2=O)[C@H](O)[C@@H]1O)NCc1ccccc1	/	/	/	/	/	5.0
O=C(CSCc1c(Cl)cccc1Cl)NN=C1CCCC1	-5.0	-28.9*	i	0.4	-1.5	1.2
C[C@@H](NC(=O)c1nc[nH]c1C(=O)N[C@@H](Cc1ccccc1)C(=O)OCc1ccccc1)c1ccccc1	-1.5	i	i	8.1	-8.9	-0.2
CCCN1C(=O)/C(=C/c2c(N3CCNC(=O)C3CC(=O)OCC)nc3c(C)cccn3c2=O)SC1=S (stereo unspecified)	28.9*	i	i	-0.1	-3.8	3.0
COc1cccc(CN(C)C(=O)c2cc(-c3ccc(F)cc3)nc3ccccc23)c1	15.4	i	100*	-2.9	-5.2	2.0
CCNC(=S)N1CCN(c2cccc(C(F)(F)F)c2)CC1	9.8	i	i	-1.0	2.3	-3.3
O=C(NCc1ccccc1)C(c1cccs1)N(C(=O)c1csnn1)C1CC1 (stereo unspecified)	0.3	i	i	-1.8	-3.0	1.7
Cc1cc(Br)ccc1NC(=S)Nc1cccc([N+](=O)[O-])c1	12.3	i	100*	4.1	-5.6	6.4
Cc1ccc(-c2cc(C(=O)Nc3ccncc3)c3ccccc3n2)cc1	6.2	i	i	8.9*	-5.7	0.4
O=C(Nc1ccncc1)C1CCN(S(=O)(=O)c2ccc(Cl)c(C(F)(F)F)c2)CC1	13.5	i	/	-0.8	-3.0	-5.9
CN1/C(=C/C=C/c2n(C)c3cc([N+](=O)[O-])c([N+](=O)[O-])cc3[n+]2C)C(C)(C)c2ccccc21	-28.9	/	/	-5.8	/	-15.9
O=C(NCC(c1ccco1)N1CCN(c2ccc(F)cc2)CC1)OCc1ccccc1 (stereo unspecified)	5.2	i	i	8.3*	-2.5	-4.2
O=C(CN1N=C(c2ccccc2)CCC1=O)NCc1ccccc1	-0.2	i	i	0.3	-2.4	0.7
O=C(NNC(=O)c1cccs1)c1ccc(Cl)nc1	2.0	i	i	-0.5	0.8	1.2
COc1ccc(CNc2oc(COc3ccccc3Cl)nc2C#N)cc1	6.1	i	i	6.6	-0.8	-5.1

Bioassay records as filed in PubChem BioAssay.
